Test results taken from ChEMBL document CHEMBL1140876, “Synthesis and antibacterial property of quinolines with potent DNA gyrase activity” (2009).
Values after ≈ are worked out from the molar mass of the structure shown. Active and inactive are the calls of the source. The calls are words filed in the database; no cut-off is given here.

How the values were obtained:
Escherichia coli [1] = assay: Antimicrobial activity against Escherichia coli at 25 ug after 24 hrs by disk diffusion method; format: functional; conditions: read-out: IZ
Outline: (§1)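 Inoculum made in 0.85% saline against McFarland standard, swabbed evenly onto nutrient agar; sterile filter-paper discs set equidistant and loaded with equal volumes of drug at varying amounts; zone of inhibition measured after 24 h at 37 °C; ciprofloxacin reference.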

Klebsiella pneumoniae [2] = assay: Antimicrobial activity against Klebsiella pneumoniae by broth microdilution assay; format: functional
Outline: (§2)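 Broth microdilution per NCCLS 1997 in 96-well plate; final inoculum 10^5 cfu/mL; incubated 35.7 °C in air 18–20 h; MIC read as lowest concentration with no visible growth.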

Pseudomonas aeruginosa [3] = assay: Antimicrobial activity against Pseudomonas aeruginosa by broth microdilution assay; format: functional; outline: as §2
Klebsiella pneumoniae [4] = assay: Antimicrobial activity against Klebsiella pneumoniae at 15 ug after 24 hrs by disk diffusion method; format: functional; conditions: read-out: IZ; outline: as §1
Pseudomonas aeruginosa [5] = assay: Antimicrobial activity against Pseudomonas aeruginosa at 15 ug after 24 hrs by disk diffusion method; format: functional; conditions: read-out: IZ; outline: as §1
Staphylococcus aureus [6] = assay: Antimicrobial activity against Staphylococcus aureus at 10 ug after 24 hrs by disk diffusion method; format: functional; conditions: read-out: IZ; outline: as §1
Salmonella typhi = assay: Antimicrobial activity against Salmonella typhi by broth microdilution assay; format: functional, Salmonella enterica subsp. enterica serovar Typhi; conditions: Salmonella enterica
Outline: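 Broth microdilution in 96-well plates following the NCCLS 1997 protocol. Final inoculum was 10^5 cfu/mL, with a control organism run alongside. Plates were incubated at 35.7 °C in air for 18–20 h. MIC is the lowest concentration with no visible growth.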

Bacillus subtilis [7] = assay: Antimicrobial activity against Bacillus subtilis at 10 ug after 24 hrs by disk diffusion method; format: functional; conditions: read-out: IZ; outline: as §1
Bacillus subtilis [8] = assay: Antimicrobial activity against Bacillus subtilis at 15 ug after 24 hrs by disk diffusion method; format: functional; conditions: read-out: IZ; outline: as §1
Bacillus subtilis [9] = assay: Antimicrobial activity against Bacillus subtilis at 20 ug after 24 hrs by disk diffusion method; format: functional; conditions: read-out: IZ; outline: as §1
Salmonella typhimurium [10] = assay: Antimicrobial activity against Salmonella Typhimurium at 10 ug after 24 hrs by disk diffusion method; format: functional, Salmonella enterica subsp. enterica serovar Typhimurium; conditions: Salmonella enterica, read-out: IZ; outline: as §1
Staphylococcus aureus [11] = assay: Antimicrobial activity against Staphylococcus aureus at 25 ug after 24 hrs by disk diffusion method; format: functional; conditions: read-out: IZ; outline: as §1
Bacillus subtilis [12] = assay: Antimicrobial activity against Bacillus subtilis at 5 ug after 24 hrs by disk diffusion method; format: functional; conditions: read-out: IZ; outline: as §1
Salmonella typhimurium [13] = assay: Antimicrobial activity against Salmonella Typhimurium at 5 ug after 24 hrs by disk diffusion method; format: functional, Salmonella enterica subsp. enterica serovar Typhimurium; conditions: Salmonella enterica, read-out: IZ; outline: as §1
Bacillus subtilis [14] = assay: Antimicrobial activity against Bacillus subtilis by broth microdilution assay; format: functional; outline: as §2
Staphylococcus aureus [15] = assay: Antimicrobial activity against Staphylococcus aureus at 15 ug after 24 hrs by disk diffusion method; format: functional; conditions: read-out: IZ; outline: as §1
[16] = Inhibition of DNA gyrase assessed as pBR322 DNA relaxation at 1 uM
Outline: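 Relaxation without ATP: gyrase (60 nM) with supercoiled pBR322 DNA (6 nM) and drug at […] for 1 h at 37 °C; relaxation judged by gel. Ciprofloxacin, novobiocin and nalidixic acid comparators.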

Escherichia coli [17] = assay: Antimicrobial activity against Escherichia coli at 20 ug after 24 hrs by disk diffusion method; format: functional; conditions: read-out: IZ; outline: as §1
Escherichia coli [18] = assay: Antimicrobial activity against Escherichia coli at 10 ug after 24 hrs by disk diffusion method; format: functional; conditions: read-out: IZ; outline: as §1
Pseudomonas aeruginosa [19] = assay: Antimicrobial activity against Pseudomonas aeruginosa at 20 ug after 24 hrs by disk diffusion method; format: functional; conditions: read-out: IZ; outline: as §1
Klebsiella pneumoniae [20] = assay: Antimicrobial activity against Klebsiella pneumoniae at 25 ug after 24 hrs by disk diffusion method; format: functional; conditions: read-out: IZ; outline: as §1
Bacillus subtilis [21] = assay: Antimicrobial activity against Bacillus subtilis at 25 ug after 24 hrs by disk diffusion method; format: functional; conditions: read-out: IZ; outline: as §1
Klebsiella pneumoniae [22] = assay: Antimicrobial activity against Klebsiella pneumoniae at 5 ug after 24 hrs by disk diffusion method; format: functional; conditions: read-out: IZ; outline: as §1
[23] = Inhibition of DNA gyrase assessed as conversion of relaxed pBR322 to supercoiled form
Outline: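 Supercoiling in 15 µL reactions: gyrase assay buffer, 150 ng relaxed pBR322, 2–3 µL purified DNA gyrase, 3 h at 37 °C (E. coli); stopped with 50% glycerol/0.25% bromophenol blue; 1% agarose in 1× TBE pH 8.3, 90 V 3 h; ethidium bromide stain; supercoiled band brightness by densitometry. Ciprofloxacin comparator.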

Klebsiella pneumoniae [24] = assay: Antimicrobial activity against Klebsiella pneumoniae at 10 ug after 24 hrs by disk diffusion method; format: functional; conditions: read-out: IZ; outline: as §1
Salmonella typhimurium [25] = assay: Antimicrobial activity against Salmonella Typhimurium at 25 ug after 24 hrs by disk diffusion method; format: functional, Salmonella enterica subsp. enterica serovar Typhimurium; conditions: Salmonella enterica, read-out: IZ; outline: as §1
Klebsiella pneumoniae [26] = assay: Antimicrobial activity against Klebsiella pneumoniae at 20 ug after 24 hrs by disk diffusion method; format: functional; conditions: read-out: IZ; outline: as §1
Staphylococcus aureus [27] = assay: Antimicrobial activity against Staphylococcus aureus by broth microdilution assay; format: functional; outline: as §2
Escherichia coli [28] = assay: Antimicrobial activity against Escherichia coli at 15 ug after 24 hrs by disk diffusion method; format: functional; conditions: read-out: IZ; outline: as §1
Escherichia coli [29] = assay: Antimicrobial activity against Escherichia coli at 5 ug after 24 hrs by disk diffusion method; format: functional; conditions: read-out: IZ; outline: as §1
Salmonella typhimurium [30] = assay: Antimicrobial activity against Salmonella Typhimurium at 20 ug after 24 hrs by disk diffusion method; format: functional, Salmonella enterica subsp. enterica serovar Typhimurium; conditions: Salmonella enterica, read-out: IZ; outline: as §1
Pseudomonas aeruginosa [31] = assay: Antimicrobial activity against Pseudomonas aeruginosa at 10 ug after 24 hrs by disk diffusion method; format: functional; conditions: read-out: IZ; outline: as §1
Salmonella typhimurium [32] = assay: Antimicrobial activity against Salmonella Typhimurium at 15 ug after 24 hrs by disk diffusion method; format: functional, Salmonella enterica subsp. enterica serovar Typhimurium; conditions: Salmonella enterica, read-out: IZ; outline: as §1
Staphylococcus aureus [33] = assay: Antimicrobial activity against Staphylococcus aureus at 5 ug after 24 hrs by disk diffusion method; format: functional; conditions: read-out: IZ; outline: as §1
Staphylococcus aureus [34] = assay: Antimicrobial activity against Staphylococcus aureus at 20 ug after 24 hrs by disk diffusion method; format: functional; conditions: read-out: IZ; outline: as §1
Escherichia coli [35] = assay: Antimicrobial activity against Escherichia coli by broth microdilution assay; format: functional; outline: as §2
Pseudomonas aeruginosa [36] = assay: Antimicrobial activity against Pseudomonas aeruginosa at 5 ug after 24 hrs by disk diffusion method; format: functional; conditions: read-out: IZ; outline: as §1
Pseudomonas aeruginosa [37] = assay: Antimicrobial activity against Pseudomonas aeruginosa at 25 ug after 24 hrs by disk diffusion method; format: functional; conditions: read-out: IZ; outline: as §1

c1ccc(C2c3cc(Cc4ccc5c(c4)C(c4ccccc4)C4Cn6cccc6C4N5)ccc3NC3c4cccn4CC32)cc1 (stereo not given)
zone of inhibition at 25 µg/disc (Escherichia coli [1]): 22 mm | MIC50 (Klebsiella pneumoniae [2]): 0.125 µg/mL (≈ 0.214 µM) | MIC90 (Klebsiella pneumoniae [2]): 2 µg/mL (≈ 3.42 µM) | MIC50 (Pseudomonas aeruginosa [3]): 1 µg/mL (≈ 1.71 µM) | MIC90 (Pseudomonas aeruginosa [3]): 8 µg/mL (≈ 13.7 µM) | zone of inhibition at 15 µg/disc (Klebsiella pneumoniae [4]): 19 mm | zone of inhibition at 15 µg/disc (Pseudomonas aeruginosa [5]): 26 mm | zone of inhibition at 10 µg/disc (Staphylococcus aureus [6]): 13 mm | MIC50 (Salmonella typhi): 2.51 µg/mL (≈ 4.29 µM) | MIC90 (Salmonella typhi): 5 µg/mL (≈ 8.55 µM) | zone of inhibition at 10 µg/disc (Bacillus subtilis [7]): 9 mm | zone of inhibition at 15 µg/disc (Bacillus subtilis [8]): 10 mm | zone of inhibition at 20 µg/disc (Bacillus subtilis [9]): 12 mm | zone of inhibition at 10 µg/disc (Salmonella typhimurium [10]): 16 mm | zone of inhibition at 25 µg/disc (Staphylococcus aureus [11]): 21 mm | zone of inhibition at 5 µg/disc (Bacillus subtilis [12]): 7 mm | zone of inhibition at 5 µg/disc (Salmonella typhimurium [13]): 10 mm | MIC50 (Bacillus subtilis [14]): 0.25 µg/mL (≈ 0.428 µM) | MIC90 (Bacillus subtilis [14]): 5 µg/mL (≈ 8.55 µM) | zone of inhibition at 15 µg/disc (Staphylococcus aureus [15]): 15 mm | Activity [16]: Active | zone of inhibition at 20 µg/disc (Escherichia coli [17]): 21 mm | zone of inhibition at 10 µg/disc (Escherichia coli [18]): 14 mm | zone of inhibition at 20 µg/disc (Pseudomonas aeruginosa [19]): 28 mm | zone of inhibition at 25 µg/disc (Klebsiella pneumoniae [20]): 26 mm | zone of inhibition at 25 µg/disc (Bacillus subtilis [21]): 13 mm | zone of inhibition at 5 µg/disc (Klebsiella pneumoniae [22]): 12 mm | Activity [23]: Active | zone of inhibition at 10 µg/disc (Klebsiella pneumoniae [24]): 16 mm | zone of inhibition at 25 µg/disc (Salmonella typhimurium [25]): 24 mm | zone of inhibition at 20 µg/disc (Klebsiella pneumoniae [26]): 24 mm | MIC50 (Staphylococcus aureus [27]): 128 µg/mL (≈ 219 µM) | MIC90 (Staphylococcus aureus [27]): 128 µg/mL (≈ 219 µM) | zone of inhibition at 15 µg/disc (Escherichia coli [28]): 16 mm | zone of inhibition at 5 µg/disc (Escherichia coli [29]): 11 mm | zone of inhibition at 20 µg/disc (Salmonella typhimurium [30]): 22 mm | zone of inhibition at 10 µg/disc (Pseudomonas aeruginosa [31]): 24 mm | zone of inhibition at 15 µg/disc (Salmonella typhimurium [32]): 18 mm | zone of inhibition at 5 µg/disc (Staphylococcus aureus [33]): 9 mm | zone of inhibition at 20 µg/disc (Staphylococcus aureus [34]): 17 mm | MIC50 (Escherichia coli [35]): 2 µg/mL (≈ 3.42 µM) | MIC90 (Escherichia coli [35]): 8 µg/mL (≈ 13.7 µM) | zone of inhibition at 5 µg/disc (Pseudomonas aeruginosa [36]): 20 mm | zone of inhibition at 25 µg/disc (Pseudomonas aeruginosa [37]): 30 mm

O=C(O)c1cn(C2CC2)c2cc(N3CCNCC3)c(F)cc2c1=O [CIPROFLOXACIN]
MIC50 (Klebsiella pneumoniae [2]): 0.03 µg/mL (≈ 0.0905 µM) | MIC90 (Klebsiella pneumoniae [2]): 0.5 µg/mL (≈ 1.51 µM) | MIC50 (Pseudomonas aeruginosa [3]): 0.125 µg/mL (≈ 0.377 µM) | MIC90 (Pseudomonas aeruginosa [3]): 1 µg/mL (≈ 3.02 µM) | zone of inhibition at 15 µg/disc (Klebsiella pneumoniae [4]): 30 mm | zone of inhibition at 15 µg/disc (Pseudomonas aeruginosa [5]): 16 mm | zone of inhibition at 10 µg/disc (Staphylococcus aureus [6]): 24 mm | MIC50 (Salmonella typhi): 0.04 µg/mL (≈ 0.121 µM) | MIC90 (Salmonella typhi): 0.15 µg/mL (≈ 0.453 µM) | zone of inhibition at 10 µg/disc (Bacillus subtilis [7]): 7 mm | zone of inhibition at 15 µg/disc (Bacillus subtilis [8]): 9 mm | zone of inhibition at 20 µg/disc (Bacillus subtilis [9]): 10 mm | zone of inhibition at 10 µg/disc (Salmonella typhimurium [10]): 16 mm | zone of inhibition at 25 µg/disc (Staphylococcus aureus [11]): 36 mm | zone of inhibition at 5 µg/disc (Bacillus subtilis [12]): 6 mm | zone of inhibition at 5 µg/disc (Salmonella typhimurium [13]): 14 mm | MIC50 (Bacillus subtilis [14]): 0.04 µg/mL (≈ 0.121 µM) | MIC90 (Bacillus subtilis [14]): 0.15 µg/mL (≈ 0.453 µM) | zone of inhibition at 15 µg/disc (Staphylococcus aureus [15]): 26 mm | Activity [16]: Active | zone of inhibition at 10 µg/disc (Escherichia coli [18]): 16 mm | zone of inhibition at 20 µg/disc (Pseudomonas aeruginosa [19]): 20 mm | zone of inhibition at 25 µg/disc (Klebsiella pneumoniae [20]): 36 mm | zone of inhibition at 25 µg/disc (Bacillus subtilis [21]): 12 mm | zone of inhibition at 5 µg/disc (Klebsiella pneumoniae [22]): 24 mm | Activity [23]: Active | zone of inhibition at 10 µg/disc (Klebsiella pneumoniae [24]): 26 mm | zone of inhibition at 25 µg/disc (Salmonella typhimurium [25]): 24 mm | zone of inhibition at 20 µg/disc (Klebsiella pneumoniae [26]): 34 mm | MIC50 (Staphylococcus aureus [27]): 0.5 µg/mL (≈ 1.51 µM) | MIC90 (Staphylococcus aureus [27]): 1 µg/mL (≈ 3.02 µM) | zone of inhibition at 15 µg/disc (Escherichia coli [28]): 18 mm | zone of inhibition at 20 µg/disc (Salmonella typhimurium [30]): 22 mm | zone of inhibition at 10 µg/disc (Pseudomonas aeruginosa [31]): 14 mm | zone of inhibition at 15 µg/disc (Salmonella typhimurium [32]): 18 mm | zone of inhibition at 5 µg/disc (Staphylococcus aureus [33]): 22 mm | zone of inhibition at 20 µg/disc (Staphylococcus aureus [34]): 30 mm | MIC50 (Escherichia coli [35]): 0.015 µg/mL (≈ 0.0453 µM) | MIC90 (Escherichia coli [35]): 0.03 µg/mL (≈ 0.0905 µM) | zone of inhibition at 5 µg/disc (Pseudomonas aeruginosa [36]): 12 mm | zone of inhibition at 25 µg/disc (Pseudomonas aeruginosa [37]): 23 mm
